Measured values reported in ChEMBL document CHEMBL5260824, “9-Deazapurines as Broad-Spectrum Inhibitors of the ABC Transport Proteins P-Glycoprotein, Multidrug Resistance-Associated Protein 1, and Breast Cancer Resistance Protein” (J Med Chem, 2017).

Columns and labels:
A2780 = assay: Antiproliferative activity against human A2780 cells assessed as reduction in cell viability measured for 72 hrs bt MTT assay; type: functional
MRP1 [1] = molecular target: MRP1 (Homo sapiens, UniProt P33527); assay: Inhibition of MRP1 in human NCI-H69AR cells at 10 uM incubated for 180 mins in presence of daunorubicin by flow cytometry analysis relative to control; type: cell-based; conditions: probe daunorubicin
Chain of MRP1 (Homo sapiens, UniProt P33527) (P33527 whole entry): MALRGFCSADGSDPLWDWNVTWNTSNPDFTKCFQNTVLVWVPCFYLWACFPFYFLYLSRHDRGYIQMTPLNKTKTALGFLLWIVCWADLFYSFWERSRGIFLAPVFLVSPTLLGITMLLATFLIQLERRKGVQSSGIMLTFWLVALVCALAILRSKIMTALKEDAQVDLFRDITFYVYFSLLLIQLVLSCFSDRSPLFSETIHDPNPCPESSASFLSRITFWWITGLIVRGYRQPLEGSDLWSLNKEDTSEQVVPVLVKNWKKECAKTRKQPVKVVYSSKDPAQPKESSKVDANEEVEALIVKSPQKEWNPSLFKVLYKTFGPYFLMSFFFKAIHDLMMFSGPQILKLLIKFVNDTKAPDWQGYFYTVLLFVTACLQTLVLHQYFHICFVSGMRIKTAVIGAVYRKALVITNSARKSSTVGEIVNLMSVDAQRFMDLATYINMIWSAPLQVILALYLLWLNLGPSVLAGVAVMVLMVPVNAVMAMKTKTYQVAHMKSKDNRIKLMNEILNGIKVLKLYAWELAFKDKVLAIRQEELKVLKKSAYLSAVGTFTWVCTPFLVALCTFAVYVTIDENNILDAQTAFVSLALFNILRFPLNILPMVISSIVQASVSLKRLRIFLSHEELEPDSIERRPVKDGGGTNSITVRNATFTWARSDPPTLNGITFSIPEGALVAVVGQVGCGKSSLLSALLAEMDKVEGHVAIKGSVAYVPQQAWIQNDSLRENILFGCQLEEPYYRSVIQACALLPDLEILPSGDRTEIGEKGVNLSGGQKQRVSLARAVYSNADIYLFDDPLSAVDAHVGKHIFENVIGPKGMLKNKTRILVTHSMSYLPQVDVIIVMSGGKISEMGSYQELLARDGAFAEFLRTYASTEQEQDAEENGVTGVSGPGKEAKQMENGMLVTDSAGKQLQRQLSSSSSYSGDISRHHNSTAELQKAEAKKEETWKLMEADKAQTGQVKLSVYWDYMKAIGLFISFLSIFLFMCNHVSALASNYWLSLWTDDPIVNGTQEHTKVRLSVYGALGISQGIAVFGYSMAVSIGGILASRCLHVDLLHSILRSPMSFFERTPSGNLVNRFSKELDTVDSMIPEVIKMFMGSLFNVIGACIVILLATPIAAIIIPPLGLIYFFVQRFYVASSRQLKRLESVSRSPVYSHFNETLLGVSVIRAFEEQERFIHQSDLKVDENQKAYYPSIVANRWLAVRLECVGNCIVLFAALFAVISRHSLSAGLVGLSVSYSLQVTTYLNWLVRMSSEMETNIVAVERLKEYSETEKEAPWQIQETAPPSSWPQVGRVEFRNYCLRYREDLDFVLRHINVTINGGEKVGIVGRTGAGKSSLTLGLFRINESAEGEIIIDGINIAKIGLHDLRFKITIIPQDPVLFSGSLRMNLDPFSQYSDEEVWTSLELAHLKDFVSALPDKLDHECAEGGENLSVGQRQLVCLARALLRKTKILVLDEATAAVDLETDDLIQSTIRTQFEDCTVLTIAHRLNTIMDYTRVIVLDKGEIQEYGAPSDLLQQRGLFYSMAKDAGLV
How it was run: (§1)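 H69AR cells (doxorubicin-selected small cell lung cancer, RPMI-1640/20% FBS), about 60,000 per well, preincubated 15 min with compound (100 nM–100 µM added solutions, in unsupplemented medium), then daunorubicin (30 µM solution added); steady state after 180 min, 37 °C, 5% CO2. Cells resuspended; flow cytometry, 488 nm excitation, FL3 (≥670 nm). Reference inhibitor 75 at 10 µM = 100%; Imax relative to it.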

[2] = molecular target: Multidrug resistance-associated protein 1 (Homo sapiens, UniProt P33527); assay: Inhibition of MRP1 in human NCI-H69AR cells incubated for 180 mins in presence of daunorubicin by flow cytometry analysis; type: cell-based; how it was run: as §1
Chain of Multidrug resistance-associated protein 1 (P33527 whole entry): as above

H69AR [3] = assay: Potentiation factor, ratio of GI50 for daunorubicin resistant human NCI-H69AR cells expressing MRP1 cells to GI50 for reversal of daunorubicin resistance in human NCI-H69AR cells assessed as daunorubicin GI50 at 1 uM (reference value: 1 uM); type: functional
How it was run: (§2)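 Reversal assay: resistant lines (A2780/ADR, H69AR, MDCK II BCRP) and parental lines seeded as for MTT assay with modulator solutions of 1, 10 and 100 µM added (final 0.1, 1, 10 µM) and daunorubicin (P-gp, MRP1) or SN-38 (BCRP) at final 10 nM–10 µM. 72 h, MTT read-out; GI50 by variable-slope fit. Resistance factor = resistant/sensitive GI50; potentiation factor = GI50 without/with modulator.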

MRP1 [4] = assay: Therapeutic index, ratio of GI50 for antiproliferative activity against human NCI-H69AR cells to IC50 for inhibition of MRP1 in human NCI-H69AR cells; type: toxicity, cell-based
How it was run: (§3)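 Ratio of MTT-assay GI50 to transport-inhibition IC50, both in the resistant line. GI50 comes from 72 h exposure at 37 °C to dilutions up to 1000 µM, with medium as 100% and 10% DMSO as 0% viability. IC50 comes from calcein AM (A2780/ADR), daunorubicin (H69AR) or pheophorbide A (MDCK II BCRP) accumulation.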

NCI-H69 = assay: Antiproliferative activity against human NCI-H69 cells assessed as reduction in cell viability measured for 72 hrs bt MTT assay; type: functional
[5] = Potentiation factor, ratio of GI50 for SN-38 resistant dog MDCK-II-BCRP cells expressing BCRP cells to GI50 for reversal of SN-38 resistance in dog MDCK-II-BCRP cells assessed as SN-38 GI50 at 10 uM (reference value: 1 uM); type: functional, Canis lupus familiaris; how it was run: as §2
P-gp (ABCB1) [6] = assay: Therapeutic index, ratio of GI50 for antiproliferative activity against human A2780 ADR cells to IC50 for inhibition of P-gp (unknown origin); type: toxicity, cell-based; how it was run: as §3
[7] = Reversal of Daunorubicin resistance in human A2780 ADR cells assessed as Daunorubicin GI50 at 10 uM measured for 72 hrs by MTT assay; type: functional; how it was run: as §2
[8] = Sensitization of dog MDCK-II-BCRP cells expressing BCRP assessed as maximal sensitivity at 10 uM relative to control
[9] = Reversal of SN-38 resistance in dog MDCK-II-BCRP cells assessed as SN-38 GI50 at 1 uM measured for 72 hrs by MTT assay; type: functional; conditions: Canis lupus familiaris; how it was run: as §2
P-gp (ABCB1) [10] = molecular target: P-gp (ABCB1) (Homo sapiens, UniProt P08183); assay: Inhibition of P-gp (unknown origin) at 10 uM incubated for 30 mins by calcein AM analysis relative to control; conditions: probe calcein AM
Chain of P-gp (ABCB1) (Homo sapiens, UniProt P08183) (P08183 whole entry): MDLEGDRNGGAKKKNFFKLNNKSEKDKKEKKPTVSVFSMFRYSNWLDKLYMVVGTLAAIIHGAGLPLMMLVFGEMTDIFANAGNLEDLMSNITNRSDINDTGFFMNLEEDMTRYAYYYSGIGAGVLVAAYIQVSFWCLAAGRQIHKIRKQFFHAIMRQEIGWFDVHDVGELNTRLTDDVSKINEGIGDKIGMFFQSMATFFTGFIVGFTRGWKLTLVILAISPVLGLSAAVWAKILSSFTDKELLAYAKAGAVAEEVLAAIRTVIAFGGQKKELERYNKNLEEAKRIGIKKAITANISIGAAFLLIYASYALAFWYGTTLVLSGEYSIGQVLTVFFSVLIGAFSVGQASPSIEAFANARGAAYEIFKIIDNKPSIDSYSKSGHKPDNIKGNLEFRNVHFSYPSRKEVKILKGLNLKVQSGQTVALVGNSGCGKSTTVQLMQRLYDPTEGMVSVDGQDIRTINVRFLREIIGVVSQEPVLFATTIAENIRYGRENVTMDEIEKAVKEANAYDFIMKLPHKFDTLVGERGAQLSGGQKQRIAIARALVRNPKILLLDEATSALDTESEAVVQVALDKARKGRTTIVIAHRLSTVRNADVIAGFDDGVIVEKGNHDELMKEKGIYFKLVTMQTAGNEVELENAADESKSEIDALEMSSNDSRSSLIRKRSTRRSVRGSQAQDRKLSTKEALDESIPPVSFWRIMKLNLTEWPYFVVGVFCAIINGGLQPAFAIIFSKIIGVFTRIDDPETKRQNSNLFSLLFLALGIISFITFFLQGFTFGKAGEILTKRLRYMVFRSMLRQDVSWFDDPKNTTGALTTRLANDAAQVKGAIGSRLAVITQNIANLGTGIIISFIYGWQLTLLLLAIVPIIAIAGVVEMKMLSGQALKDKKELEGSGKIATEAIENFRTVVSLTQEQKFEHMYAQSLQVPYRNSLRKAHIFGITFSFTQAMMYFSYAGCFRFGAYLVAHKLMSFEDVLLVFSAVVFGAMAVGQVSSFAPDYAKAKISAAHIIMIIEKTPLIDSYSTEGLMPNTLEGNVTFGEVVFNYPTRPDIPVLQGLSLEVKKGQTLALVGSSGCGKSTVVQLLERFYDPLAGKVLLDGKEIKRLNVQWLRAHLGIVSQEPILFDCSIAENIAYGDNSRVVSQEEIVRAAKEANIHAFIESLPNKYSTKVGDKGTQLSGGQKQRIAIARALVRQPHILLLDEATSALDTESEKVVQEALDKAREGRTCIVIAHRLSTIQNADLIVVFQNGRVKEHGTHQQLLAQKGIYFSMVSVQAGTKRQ
How it was run: (§4)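 A2780/ADR cells (doxorubicin-selected, P-gp overexpressing), about 30,000 per well in Krebs-HEPES buffer pH 7.4, incubated 30 min at 37 °C with compound (100 nM–100 µM added solutions). Calcein AM (3.125 µM solution added) then fluorescence read every 60 s at 37 °C, ex 485/em 520 nm; slope over minutes 5–30 plotted vs log concentration. Cyclosporine A 10 µM = 100% inhibition, buffer = 0%.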

H69AR [11] = assay: Reversal of Daunorubicin resistance in human NCI-H69AR cells assessed as Daunorubicin GI50 at 10 uM measured for 72 hrs by MTT assay; type: functional; how it was run: as §2
[12] = molecular target: ATP-dependent translocase ABCB1 (Homo sapiens, UniProt P08183); assay: Inhibition of P-gp (unknown origin) incubated for 30 mins by calcein AM analysis; how it was run: as §4
Chain of ATP-dependent translocase ABCB1 (P08183 whole entry): as above

MDCK-II = assay: Antiproliferative activity against dog MDCK-II cells assessed as reduction in cell viability measured for 72 hrs bt MTT assay; type: functional; conditions: Canis lupus familiaris
[13] = Potentiation factor, ratio of GI50 for daunorubicin resistant human A2780 ADR cells expressing P-gp cells to GI50 for reversal of daunorubicin resistance in human A2780 ADR cells assessed as daunorubicin GI50 at 10 uM (reference value: 1 uM); type: functional; how it was run: as §2
[14] = Potentiation factor, ratio of GI50 for SN-38 resistant dog MDCK-II-BCRP cells expressing BCRP cells to GI50 for reversal of SN-38 resistance in dog MDCK-II-BCRP cells assessed as SN-38 GI50 at 1 uM (reference value: 1 uM); type: functional, Canis lupus familiaris; how it was run: as §2
[15] = Inhibition of daunorubicin sensitive human A2780 ADR cells expressing P-gp measured for 72 hrs by MTT assay; type: functional; how it was run: as §2
H69AR [16] = assay: Antiproliferative activity against human NCI-H69AR cells assessed as reduction in cell viability measured for 72 hrs bt MTT assay; type: functional
[17] = Reversal of drug resistance in human A2780 ADR cells expressing P-gp; type: functional, cell-based
How it was run: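 Cells seeded per well (A2780/ADR 8,000; H69AR 20,000; MDCK II BCRP 3,000) with test compound at 1, 10 or 100 µM solutions added before cells. Daunorubicin (P-gp, MRP1) or SN-38 (BCRP) added to final 10 nM–10 µM. 72 h at 37 °C, then MTT viability read at 570 nm. GI50 from variable-slope nonlinear fits, compared with parental lines; three independent experiments in duplicate.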

[18] = Antiproliferative activity against human A2780 ADR cells assessed as reduction in cell viability measured for 72 hrs bt MTT assay; type: functional
BCRP (ABCG2) = assay: Therapeutic index, ratio of GI50 for antiproliferative activity against dog MDCK-II-BCRP cells to IC50 for inhibition of BCRP (unknown origin) expressed in dog MDCK-II cells; type: toxicity, cell-based; how it was run: as §3

Structure (SMILES): N#Cc1cn(CCCc2ccccc2)c2c(N3CCN(CCc4c[nH]c5ccccc45)CC3)ncnc12
- GI50 (A2780): 6360 nM
- inhibition at 3 h, 10 µM (MRP1 [1]): > 25%
- IC50 [2]: 501 nM
- PF (H69AR [3]): 3.3
- selectivity ratio (MRP1 [4]): 303
- GI50 (NCI-H69): 55400 nM
- PF [5]: 28
- selectivity ratio (P-gp (ABCB1) [6]): 9.4
- GI50 [7]: 44 nM
- Activity [8]: 140%
- GI50 [9]: 211 nM
- inhibition at 0.5 h, 10 µM (P-gp (ABCB1) [10]): > 25%
- GI50 (H69AR [11]): 445 nM
- IC50 [12]: 1460 nM
- GI50 (MDCK-II): 37200 nM
- RatioGI50 [13]: 13
- PF [14]: 8.1
- GI50 [15]: 10 nM
- GI50 (H69AR [16]): 152000 nM
- EC50 [17]: 563 nM
- GI50 [18]: 13700 nM
- selectivity ratio (BCRP (ABCG2)): 14
